Measurements from different studies.
Protocols differ between the studies behind these lines.
Target: Serine/threonine-protein kinase 10 (STK10, Homo sapiens, UniProt O94804)

| Compound | effect on | mode | technique | cells | concentration | quantity | value |
| --- | --- | --- | --- | --- | --- | --- | --- |
| O=C1Nc2ccc(Cl)cc2C1=Cc1cc(Cl)c(O)c(Cl)c1 | cell-free assay |  |  |  | 0.5 µM | remaining signal | 77.1% |
| CC(C)(O)[C@H]1CC[C@H](Nc2ccc3ncc(-c4cccc(C(F)(F)F)c4)n3n2)CC1 | enzyme activity | inhibitor |  |  | 1 µM | remaining activity | 63.8% |
| CNC(=O)c1cc(Oc2ccc(NC(=O)Nc3ccc(Cl)c(C(F)(F)F)c3)cc2)ccn1 | enzyme activity | inhibitor |  |  | 0.3 µM | inhibition | 43% |
| O=S(=O)(NC1CCC(c2cc(F)ccc2F)(S(=O)(=O)c2ccc(Cl)cc2)CC1)C(F)(F)F (centres unmarked) | cell-free assay |  | competition with immobilised ligand |  | 1 µM | remaining binding | 100% |
| Cc1ccc(NC(=O)c2ccc(C)c(C(F)(F)F)c2)cc1C#Cc1nn(C2CCC(O)CC2)c2ncnc(N)c12 (centres unmarked) | cell-free assay |  |  |  | 10 µM | remaining signal | 16% |
| Cc1noc([C@H]2C[C@@H](c3ccc(C(F)(F)F)cc3)CN(C(=O)N3CCS(=O)(=O)C3)C2)n1 | cell-free assay |  | competition with immobilised ligand |  | 1 µM | remaining binding | 100% |
| Cc1ccc(Nc2nccc(N(C)c3ccc4c(C)n(C)nc4c3)n2)cc1S(N)(=O)=O | enzyme activity | inhibitor |  |  | 0.5 µM | remaining activity | 50.1% |
| CCCS(=O)(=O)Nc1ccc(F)c(C(=O)c2c[nH]c3ncc(-c4ccc(Cl)cc4)cc23)c1F | enzyme activity | inhibitor |  |  | 1 µM | inhibition | < 10% |
| Cc1sc(C(=O)NC2COC2)cc1-n1cc(NC(=O)Nc2c(F)cccc2Cl)cn1 | enzyme activity | inhibitor |  |  | 10 µM | remaining activity | 96.4% |
| COc1cc2nccc(Oc3ccc(NC(=O)Nc4ccc(F)cc4F)c(F)c3)c2cc1OC | thermal stability |  | DSF |  | 10 µM | ΔTm | > 10 °C |
| C#Cc1cccc(Nc2ncnc3cc(OCCOC)c(OCCOC)cc23)c1 | cell-free assay |  |  |  | 0.5 µM | remaining signal | 20.3% |
| CNCc1ccccc1-c1csc([C@H](C)Nc2nc(C)nc3cc(OC)c(OC)cc23)c1 | cell-free assay |  | competition with immobilised ligand |  | 1 µM | remaining binding | 100% |
| Cc1ccc(C(=O)Nc2ccc(CN3CCN(C)CC3)c(C(F)(F)F)c2)cc1C#Cc1cnc2cccnn12 | enzyme activity | inhibitor |  |  | 23.5 nM | remaining activity | 0.05% |
| CCN1CCN(Cc2ccc(NC(=O)c3ccc(C)c(Oc4ccnc5[nH]ccc45)c3)cc2C(F)(F)F)CC1 | target engagement in cells | inhibitor | chemoproteomics | A-375 | 0.5 µM | inhibition | -177% |
| FC(F)(F)c1ccc2c(c1)nc(-c1cccnc1)n2C1CC1 | cell-free assay |  | competition with immobilised ligand |  | 1 µM | remaining binding | 100% |
| Nc1ncnc2occ(-c3ccc(NC(=O)Nc4cc(C(F)(F)F)ccc4F)cc3)c12 | cell-free assay | inhibitor |  |  | 20 µM | remaining signal | 0% |
| O=C(Nc1cnn(-c2csc(C(=O)NC3COC3)c2)c1)Nc1c(F)cccc1Cl | enzyme activity | inhibitor |  |  | 5 µM | remaining activity | 89% |
| Nc1cnc(N2CCc3cc(S(=O)(=O)Nc4c(F)cc(Cl)cc4F)cc(N4CCCC4=O)c32)nc1 | cell-free assay |  | competition with immobilised ligand |  | 1 µM | remaining binding | 100% |
| N#CCCc1ccc2c(c1)-c1[nH]c3ccc([N+](=O)[O-])cc3c1CC(=O)N2 | cell-free assay |  |  |  | 0.5 µM | remaining signal | 74.1% |
| CCOCCn1cc(C(=O)Nc2ccc(-n3nc(-c4cccnc4)cc3C(F)(F)F)cn2)ccc1=O | cell-free assay |  | competition with immobilised ligand |  | 1 µM | remaining binding | 100% |
| CCN(CC)CCNC(=O)c1c(C)[nH]c(/C=C2\C(=O)Nc3ccc(F)cc32)c1C | enzyme activity | inhibitor |  |  | 10 µM | inhibition | 83% |
| O=C1CCc2cc(Nc3cc(OC4CCOCC4)c([N+](=O)[O-])cc3Cl)ccc2N1 | cell-free assay |  | competition with immobilised ligand |  | 1 µM | remaining binding | 100% |
| CCN1CCN(Cc2ccc(NC(=O)c3ccc(C)c(/C=C/c4cnc5[nH]ccc5c4OC)c3)cc2C(F)(F)F)CC1 | target engagement in cells | inhibitor | chemoproteomics | A-375 | 50 nM | inhibition | -39.1% |
